This is a sample that favours compounds with a hit; in the whole collection about 2.3% have one here.
ABCB1 inh: inhibitors of human ABCB1 transporter, ABCG2 counter-screen | P08183 | CCRF-Adr cells, JC-1 efflux, flow cytometry | inhibition, % at 6.6 µM | actives 0.067% (n = 190,000); in the data active = inhibition above about 40%;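 also: 0% = vehicle and 100% = reference inhibitor; higher value means more JC-1 retained so stronger ABCB1 efflux block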
Target sequence (P08183 whole entry, looked up): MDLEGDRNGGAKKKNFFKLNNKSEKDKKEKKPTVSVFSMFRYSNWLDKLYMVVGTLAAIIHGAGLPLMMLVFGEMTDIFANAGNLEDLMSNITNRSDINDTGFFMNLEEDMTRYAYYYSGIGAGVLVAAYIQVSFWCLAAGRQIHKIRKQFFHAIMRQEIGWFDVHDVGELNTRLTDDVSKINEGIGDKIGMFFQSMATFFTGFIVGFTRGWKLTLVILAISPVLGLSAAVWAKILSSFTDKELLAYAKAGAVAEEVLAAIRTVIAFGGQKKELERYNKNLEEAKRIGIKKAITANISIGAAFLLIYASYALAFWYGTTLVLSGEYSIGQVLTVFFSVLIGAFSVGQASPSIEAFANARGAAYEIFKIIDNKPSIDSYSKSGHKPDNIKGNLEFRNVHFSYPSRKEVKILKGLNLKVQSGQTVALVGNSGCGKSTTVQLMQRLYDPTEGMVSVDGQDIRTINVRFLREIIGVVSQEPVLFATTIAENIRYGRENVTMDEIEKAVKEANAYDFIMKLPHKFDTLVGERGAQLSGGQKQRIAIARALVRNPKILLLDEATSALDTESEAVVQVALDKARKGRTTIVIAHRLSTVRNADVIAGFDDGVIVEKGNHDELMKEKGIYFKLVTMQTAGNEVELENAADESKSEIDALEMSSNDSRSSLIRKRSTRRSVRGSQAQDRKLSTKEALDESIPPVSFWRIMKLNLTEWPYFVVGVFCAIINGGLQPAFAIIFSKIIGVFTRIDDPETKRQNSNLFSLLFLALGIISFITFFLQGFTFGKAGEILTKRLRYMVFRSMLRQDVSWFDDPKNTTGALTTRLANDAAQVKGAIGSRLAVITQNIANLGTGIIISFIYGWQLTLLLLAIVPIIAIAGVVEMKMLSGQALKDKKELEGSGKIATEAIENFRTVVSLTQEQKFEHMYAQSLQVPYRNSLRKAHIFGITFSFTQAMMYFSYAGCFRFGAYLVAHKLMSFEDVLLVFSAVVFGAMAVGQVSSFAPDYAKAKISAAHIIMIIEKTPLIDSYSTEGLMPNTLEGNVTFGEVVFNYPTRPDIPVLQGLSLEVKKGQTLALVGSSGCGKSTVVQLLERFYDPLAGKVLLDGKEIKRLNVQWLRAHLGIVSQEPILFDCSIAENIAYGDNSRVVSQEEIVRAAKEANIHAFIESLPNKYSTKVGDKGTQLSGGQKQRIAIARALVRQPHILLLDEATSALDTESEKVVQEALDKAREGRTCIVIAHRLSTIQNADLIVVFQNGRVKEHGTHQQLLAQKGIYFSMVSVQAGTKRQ
ABCG2 inh: blocks JC-1 efflux by human ABCG2 transporter | Q9UNQ0 | actives 0.1% (n = 190,000) | IgMXP3 cells, flow cytometry | AID 1325 | inhibition, % at 6.6 µM;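 active = inhibition above 80%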;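 also: 0% = DMSO and 100% = nicardipine control wells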
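Measure – % inhibition of efflux relative to nicardipine and DMSO · Test system – ABCG2 IgMXP3 and barcoded ABCB1 CCRF-Adr cell mix · Control set – nicardipine as high control, DMSO as low control · Compound – one concentration, 6.6 µM final · Signal – flow cytometry of retained JC-1 fluorescence · Timing – 10 min exposure at 25 °C with rotation, no wash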
MEKK2mut PB1 HTS: signal of MEK5 binding to mutant human MEKK2 PB1 domain; AID 1530; bead flow cytometry, Alexa488-MEK5 binding to MEKK2 mutant; percent response, % at 10 µM; actives 0.35% (n = 290,000); in the data active = percent response above about 24%, passing the limit was not always enough
MEKK3 PB1 HTS: MEKK3-MEK5 PB1 interaction, increase or decrease; bead-based flow cytometry, Alexa488-MEK5 binding to MEKK3; actives lie on both sides; 0 = blocked by unlabeled MEK5, 100 = vehicle; AID 1529; binding response (% of control), % at 10 µM; actives 1.4% (n = 290,000);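 active = binding response more than 3 SD above or below the average of its plate-row segment, actives on both sides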;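 also: Alexa488 bead fluorescence after subtracting the streptavidin-only scavenger bead signal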
MEKK2 WT-MEK5: raises or lowers MEK5 binding to wildtype human MEKK2 PB1 domain; Q9Y2U5; binding response (% of control), % at 10 µM; AID 1531; bead flow cytometry, Alexa488-MEK5 binding to MEKK2 WT; actives lie on both sides; actives 1.1% (n = 290,000); in the data active = binding response below about 67% or above about 130%
The depositor's hits bear a star; . = not tested or not shown; + = active, no number; [ ] = remark or other dose.

SMILES | ABCB1 inh | ABCG2 inh | MEKK2mut PB1 HTS | MEKK3 PB1 HTS | MEKK2 WT-MEK5
CCOc1cc(N(CC)CC)ccc1/C=C(/C#N)c1nc2ccccc2[nH]1 | 8 | 15 | . | . | .
O=C(O)c1ccc(/C=N/NC(=O)C(O)(c2ccccc2)c2ccccc2)cc1 | . | . | 0 | 101 | 103
O=C(CN1CCCc2ccccc21)N/N=C/c1ccc(F)cc1F | . | . | -1 | 109 | 100
CC(NC(=O)c1ccccc1F)C1CC1 (configuration not stated) | . | . | -5 | 101 | 98
CC(=O)OCCN1CCN(C(=O)CN2C(=O)NC(c3ccccc3)(c3ccccc3)C2=O)CC1 | . | . | -2 | 98 | 97
CCCN1CCC(NC(=O)C2CCCCC2C(=O)O)CC1 (configuration not stated) | . | . | -3 | 102 | 99
COc1ccccc1/C=C/CN1CCC(n2nccc2NC(=O)CCc2ccccc2)CC1 | . | . | 11 | 103 | 138*
Cc1[nH]c2ccccc2c1/C=N/NC(=O)c1cccc(F)c1 | 0 | 1 | -7 | 99 | 94
Cc1ccccc1Cc1c(C)nc2nc(SCC(=O)NCCCN3CCCC3)nn2c1C | . | . | 19 | 105 | 136*
CCOc1cccc2sc(N(CCCN(C)C)C(=O)c3ccc(S(=O)(=O)N(CC)Cc4ccccc4)cc3)nc12 | . | . | 54* | 113 | 227*
O=C(COc1ccc(S(=O)(=O)N2CCCCC2)cc1)N1CCCC1 | . | . | 1 | 99 | 104
N#CC1=C(N)Oc2cc(O)c(Cl)cc2C1c1cccnc1 (configuration not stated) | . | . | 12 | 102 | 102
CCCCCNCc1ccc(Cl)cc1 | 0 | 1 | 0 | 100 | 103
COCc1cc(=O)[nH]c(Cc2c(Cl)cccc2Cl)n1 | . | . | 8 | 105 | 109
Cc1c(C(=O)O)cccc1-c1ccc(/C=C2/NC(=O)N(c3ccccc3)C2=O)o1 | 1 | 0 | 2 | 99 | -10*
CC(=O)N1CCCC1(C(=O)O)c1ccccc1 (configuration not stated) | . | . | 2 | 100 | -3.0*
Cc1ccc(C(=O)c2oc3ccc(Cl)cc3c2NC(=O)CN2CCN(C)CC2)cc1 | . | . | 14 | 109 | 160*
Cc1cccc(N2CC(C(=O)O)CC2=O)c1C (configuration not stated) | . | . | 16 | 99 | 95
Cc1ccc2nc(NC(=O)CN3CCN(c4ccccn4)CC3)sc2c1 | . | . | 6 | 103 | 105
CCOc1cccc2sc(N(CCN(CC)CC)C(=O)c3ccc(S(=O)(=O)N4CCCCC4)cc3)nc12 | 8 | 4 | 16 | 103 | 128
COc1ccccc1-n1cc([C@@H]2C[C@H]3CN(c4ccccc4)C(=O)[C@]34CCCN24)cn1 | 2 | 10 | 138* | 104 | 71
O=C1Nc2cc(C(=O)NCCCN3CCOCC3)ccc2S/C1=C/c1cccc(Cl)c1 | . | . | 16 | 102 | 147*
O=C(C1CCC(CNS(=O)(=O)c2cccs2)CC1)N1CCN(c2ccc(F)cc2)CC1 (configuration not stated) | . | . | -20 | 77*[inhibitor] | 94
NC1=NC(=O)/C(=C/c2cn(CCC(=O)O)nc2-c2ccc(Cl)cc2)S1 | -1 | -3 | 0 | 108 | 107
COc1cc(C(=O)N/N=C(\c2ccccc2)c2ccccn2)cc(OC)c1OC | 1 | 30 | 0 | 134* | 106
SMILES | ABCB1 inh | ABCG2 inh | MEKK2mut PB1 HTS | MEKK3 PB1 HTS | MEKK2 WT-MEK5
CCN(CC)c1ccc(/C=C/C(=O)C2C(=O)C=C(C)OC2=O)cc1 (configuration not stated) | 21 | 35 | 61* | 108 | 72
O=C(c1ccc(F)cc1)N(Cc1cccs1)C1CCS(=O)(=O)C1 (configuration not stated) | . | . | -18 | 2.0*[inhibitor] | 0.0*[inhibitor]
CC1CCCCN1S(=O)(=O)c1ccc2[nH]c(=O)cc(C(=O)NCCCN3CCCCCC3)c2c1 (configuration not stated) | . | . | 20 | 103 | 143*
Cc1ccc(CNc2ccc3nnc(-c4ccccc4)n3n2)cc1 | 1 | 15 | -3 | 108 | 102
Cc1ccc(OCCN(C)C(=O)C2CCC(=O)N(CCCN3CCCC3=O)C2)cc1 (configuration not stated) | . | . | 3 | 101 | 105
COc1ccc(/C=C2\Sc3ccc(C(=O)NCCCN4CCCC4)cc3N(C)C2=O)cc1OC | . | . | 35* | 107 | 202*
CC(C)(C)c1ccc(C2SCC(=O)N2c2cccc(C(=O)O)c2)cc1 (configuration not stated) | . | . | -2 | 100 | 99
COc1ccccc1C(=O)NC(=S)/C=C1/N(C)c2ccccc2C1(C)C | 0 | -1 | -1 | 103 | 94
CCC(C)c1ccc(NC(=O)CN(C)CC(=O)Nc2cccc(OC)c2)cc1 (configuration not stated) | 1 | -1 | -6 | 101 | -6.0*
COc1ccc(CCNC(=O)COc2ccc3c(C)cc(=O)oc3c2)cc1OC | . | . | 2 | 102 | 100
Cc1ccc(-c2csc(NC(=O)CSc3nc4ccccc4c(=O)n3CCCN(C)C)n2)cc1 | 0 | 4 | 67* | 107 | 207*
O=C(Nc1ccccc1C(=O)Nc1ccc(Cl)cc1)c1cccnc1 | . | . | 2 | 97 | 104
CN(C)CCN(C(=O)c1ccc2ccccc2c1)c1nc2ccc(Br)cc2s1 | . | . | 12 | 106 | 144*
CC1CC(C)CN(CCCNC(=O)c2cc3c(s2)-c2ccccc2OC3)C1 (configuration not stated) | . | . | 25* | 106 | 142*
CNC(=O)c1ccc(C)c(NC(=O)C2=C(C)OCCS2)c1 | . | . | 3 | 105 | 106
O=C(CN(C(=O)CNC(=O)c1cccs1)c1ccccc1F)NC1CCCC1 | . | . | 1 | 104 | 106
CCOc1ccc(NCc2cccn2-c2nnc(N3CCC(C(=O)NCCCN4CC(C)CC(C)C4)CC3)s2)cc1 (configuration not stated) | . | . | 23 | 105 | 137*
Oc1cccc(C(O)CNCc2ccc(OCc3ccc(Cl)cc3Cl)cc2)c1 (configuration not stated) | 0 | 1 | 8 | 107 | 155*
COc1ccc(N2C(=O)/C(=C/c3ccc([N+](=O)[O-])cc3)N=C2C)c(OC)c1 | 2 | 13 | 6 | 105 | 91
COc1ccc(/C=C2/Sc3ccc(C(=O)NCCN4CCCCCC4)cc3NC2=O)cc1 | . | . | 71* | 111 | 281*
O=S(=O)(N1CCCCC1)N1CCN(CC(O)COc2ccc3cc(Br)ccc3c2)CC1 (configuration not stated) | 1 | 2 | 8 | 100 | 130
CSC1=NSC2=NC(=O)/C(=C/c3coc4ccccc4c3=O)C(=N)N12 | 34 | + | -1 | 122 | 96
CN(CCCC[C@H](CNCc1ccc(-c2ccccc2)cc1)N1C[C@H](c2ccccc2)N(CCc2ccc(Cl)c(Cl)c2)C(=O)C1=O)Cc1ccc(-c2ccccc2)cc1 | . | . | 78* | 113 | 228*
Cc1ccc2nc(-c3ccccn3)c(NC3CCCC3)n2c1 | 0 | 16 | -10 | 110 | 96

Screens as filed in PubChem BioAssay.
